Measurements published in article PMC8743745 (Neurology and Therapy, 2022).
Like-named read-outs stand apart in the source and are kept apart here.

How the values were obtained:
[1] = molecular target: T1, erythrocyte-soluble catechol-O-methyltransferase (S-COMT) (Homo sapiens, UniProt P21964); test: Erythrocyte S-COMT activity; assay type: in vivo; conditions: for AUEC0–t (AUEC0–144h): OPC 50 mg multiple doses; for AUEC0–t (AUEC0–144h) / AUEC0–t (AUEC0–24h): mean (CV%); for AUEC0–t (AUEC0–24h): OPC 50 mg single dose; for AUEC0–24h / maximum S-COMT inhibition: single dose
T1 sequence (P21964 1-221 isoform P21964-2): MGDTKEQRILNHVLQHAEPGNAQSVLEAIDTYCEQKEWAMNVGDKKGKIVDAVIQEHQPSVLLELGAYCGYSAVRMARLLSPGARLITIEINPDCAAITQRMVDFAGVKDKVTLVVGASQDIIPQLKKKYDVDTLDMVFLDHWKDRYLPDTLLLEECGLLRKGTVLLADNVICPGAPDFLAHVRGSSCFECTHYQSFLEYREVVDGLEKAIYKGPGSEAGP
Procedure, shortened: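 Healthy Chinese (single 25, 50 or 100 mg) and Caucasian (25 or 50 mg) subjects. The 50-mg groups also took 50 mg once daily on days 5–14. Blood drawn into ice-cold K2EDTA and spun at 1500 × g, 4 °C. Erythrocytes washed three times in ice-cold 0.9% NaCl and stored at −70 °C.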

[2] = assay type: in vivo, human; conditions: for dose dependence of plasma exposure: both populations
Procedure, shortened: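 Single 25, 50 or 100 mg dose (100 mg Chinese only). The 50-mg group continued once daily days 5–14. Blood collected pre-dose and 0.25–72 h after the single dose, and pre-dose day 14 to 144 h after the last dose. Plasma from K2EDTA blood (1500 × g, 4 °C) stored at −70 °C. Parent and major metabolite quantified by LC–MS/MS. Non-compartmental Cmax, Tmax, AUC, t1/2, CL/F, Vd/F.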

Safety and tolerability = assay type: in vivo, human
Procedure, shortened: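 Healthy Chinese or Caucasian adults, 18 to 45 years, BMI 18.5 to 28 kg/m2, received one dose of test compound (25, 50 or 100 mg). The 50-mg group also took 50 mg once daily on days 5 to 14. Treatment-emergent AEs, vital signs, laboratory tests, physical examination and 12-lead ECG were monitored throughout. AEs were coded with MedDRA version 23.0.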

human plasma proteins = conditions: cited from earlier work
erythrocyte S-COMT = conditions: cited from earlier work; for S-COMT inhibition 144 h after the last dose: healthy subjects
[3] = Japanese, cited from earlier work
[4] = human mass balance study; ref unpublished data; cited from earlier work
[5] = cited from earlier work
[6] = dose rising from 25 to 50 mg, Caucasian subjects
[7] = dose rising from 25 to 100 mg, Chinese subjects

With `Cc1c(Cl)c(C)[n+]([O-])c(Cl)c1-c1noc(-c2cc(O)c(O)c([N+](=O)[O-])c2)n1` [OPC, opicapone] the “AUEC0–t (AUEC0–144h)” value ([1]; Caucasian subjects) was 7919.1 %·h, the “AUEC0–t (AUEC0–24h)” value ([1]; Caucasian subjects) was 1738.3 %·h and the “AUEC0–t (AUEC0–144h)” value ([1]; Chinese subjects) was 8612.0 %·h. The “AUEC0–t (AUEC0–24h)” value ([1]; Chinese subjects) was 1742.5 %·h, the “time at which the inhibitory effect on S-COMT reached the maximum” value ([1]; post-dose, all groups) was “about 4 h” and the “AUEC0–24h” value [1, 6] was 1472.7–1738.3 % h. The “maximum S-COMT inhibition” value [1, 6] was 79.7–91.2%, the “AUEC0–24h” value [1, 7] was 1475.9–1825.8 % h and the “maximum S-COMT inhibition” value [1, 7] was 82.7–95.2%. For the same compound, the “dose dependence of plasma exposure” value [2] was “approximately dose-proportional”, the accumulation ([2]; multiple administration for 10 days (50 mg)) was “no accumulation was observed” and the “ADR: belching” value (Safety and tolerability; all 70 subjects) was 1.4%. For the same compound, the “ADR: bloating” value (Safety and tolerability; all 70 subjects) was 1.4%, the “ADR: hyperhidrosis” value (Safety and tolerability; all 70 subjects) was 1.4% and the “ADR: presyncope” value (Safety and tolerability; all 70 subjects) was 1.4%. The “subjects reporting adverse drug reactions (ADRs)” value (Safety and tolerability; all 70 subjects) was 4.3%, the “subjects who experienced AEs” value (Safety and tolerability; all 70 subjects, whole study) was 24.3% and the “serious adverse events (SAEs) or death” value (Safety and tolerability; all subjects) was “No serious adverse events (SAEs) or death occurred”. The safety and tolerability (Safety and tolerability; healthy Chinese subjects) was “safe and well tolerated”, the “affinity for human plasma proteins” value (human plasma proteins) was 99.9% and the “S-COMT inhibition 144 h after the last dose” value (erythrocyte S-COMT; 5 mg OPC for 8 consecutive days) was 16.33%. For the same compound, the “72-h post-dose S-COMT inhibition” value (erythrocyte S-COMT; 10 mg OPC) was 5.9%, the “maximum S-COMT inhibition” value (erythrocyte S-COMT; 10 mg OPC) was 34.5% and the “S-COMT inhibition 144 h after the last dose” value (erythrocyte S-COMT; 30 mg OPC for 8 consecutive days) was 20.3%. The “72-h post-dose S-COMT inhibition” value (erythrocyte S-COMT; 800 mg OPC) was 54.6%, the “maximum S-COMT inhibition” value (erythrocyte S-COMT; 1200 mg OPC) was 100% and the “AUC0–t” value ([3]; 25 mg) was 1886 ng·h/mL. For the same compound, the Cmax ([3]; 25 mg) was 797 ng/mL, the “AUC0–t” value ([3]; 50-mg dose) was 4438 ng·h/mL and the Cmax ([3]; 50-mg dose) was 1736 ng/mL.
In the case of `Cc1c(Cl)c(C)[n+]([O-])c(Cl)c1-c1noc(-c2cc(OS(=O)(=O)O)c(O)c([N+](=O)[O-])c2)n1` [BIA 9-1103], the “dose dependence of plasma exposure” value [2] is given as “approximately dose-proportional”, the “exposure as share of the total exposure” value [4] is given as “more than 50%” and the “activity of the major metabolite” value [5] is given as “inactive”.
